Test results as given in ChEMBL document CHEMBL4014350, “Alkoxyurea-Based Histone Deacetylase Inhibitors Increase Cisplatin Potency in Chemoresistant Cancer Cell Lines” (J Med Chem, 2017).

Tests used:
[1] = system: CAL-27; experiment: Antiproliferative activity against human CAL27 cells measured after 72 hrs by MTT assay; format: functional, cell-based; details: CAL-27, 72 h
[2] = system: A2780cisR; experiment: Antiproliferative activity against human A2780cisR cells measured after 72 hrs by MTT assay; format: functional, cell-based
[3] = Antiproliferative activity against human Cal27CisR cells measured after 72 hrs by MTT assay; format: functional, cell-based
[4] = system: ONS-76; experiment: Antiproliferative activity against human ONS76 cells after 72 hrs by Celltiter-Glo assay; format: functional, cell-based; details: ONS-76, 72 h
[5] = Inhibition of HDAC in human CAL27 cells using Boc-Lys(epsilon-Ac)-AMC as substrate preincubated for 18 hrs followed by substrate addition measured after 3 hrs by fluorescence assay; format: cell-based; details: CAL-27
[6] = Inhibition of HDAC in human A2780CisR cells using Boc-Lys(epsilon-Ac)-AMC as substrate preincubated for 18 hrs followed by substrate addition measured after 3 hrs by fluorescence assay; format: cell-based
[7] = target: Histone deacetylase 4 (Homo sapiens, UniProt P56524); experiment: Inhibition of recombinant human N-terminal GST-tagged/C-terminal His-tagged HDAC4 expressed in insect cells using Boc-K(Ac)-AMC as substrate by fluorescence assay
Histone deacetylase 4, sequence (P56524 whole entry): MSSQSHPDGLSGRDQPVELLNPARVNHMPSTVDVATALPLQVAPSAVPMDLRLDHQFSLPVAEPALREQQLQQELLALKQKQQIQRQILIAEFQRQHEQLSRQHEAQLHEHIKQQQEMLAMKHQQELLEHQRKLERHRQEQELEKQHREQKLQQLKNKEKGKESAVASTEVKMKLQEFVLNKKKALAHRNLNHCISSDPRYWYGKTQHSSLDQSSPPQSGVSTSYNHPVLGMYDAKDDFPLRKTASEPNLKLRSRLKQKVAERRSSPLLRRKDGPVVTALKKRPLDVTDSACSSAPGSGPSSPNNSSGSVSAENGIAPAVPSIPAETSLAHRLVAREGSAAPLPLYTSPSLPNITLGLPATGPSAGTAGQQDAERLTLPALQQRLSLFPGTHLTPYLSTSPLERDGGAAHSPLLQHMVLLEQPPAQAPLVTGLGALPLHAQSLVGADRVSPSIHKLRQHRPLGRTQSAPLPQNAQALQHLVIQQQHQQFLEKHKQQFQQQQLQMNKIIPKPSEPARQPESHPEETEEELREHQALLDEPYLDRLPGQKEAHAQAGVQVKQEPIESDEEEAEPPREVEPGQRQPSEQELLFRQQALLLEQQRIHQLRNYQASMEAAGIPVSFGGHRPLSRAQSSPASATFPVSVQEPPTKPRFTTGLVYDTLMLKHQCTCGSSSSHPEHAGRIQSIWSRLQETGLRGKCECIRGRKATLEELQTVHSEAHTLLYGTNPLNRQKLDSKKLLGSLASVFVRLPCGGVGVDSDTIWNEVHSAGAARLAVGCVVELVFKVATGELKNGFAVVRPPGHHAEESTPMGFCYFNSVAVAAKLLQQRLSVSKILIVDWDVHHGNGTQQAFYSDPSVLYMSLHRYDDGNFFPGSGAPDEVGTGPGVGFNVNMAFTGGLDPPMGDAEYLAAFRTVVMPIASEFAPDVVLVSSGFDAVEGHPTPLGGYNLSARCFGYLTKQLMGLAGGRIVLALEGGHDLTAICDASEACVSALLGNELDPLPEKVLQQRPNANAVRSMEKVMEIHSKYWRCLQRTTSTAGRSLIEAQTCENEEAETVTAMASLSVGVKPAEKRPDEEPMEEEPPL

[8] = system: CAL-27; experiment: Potentiation of 0.316 uM cisplatin-induced cytotoxicity against human CAL27 cells assessed as decrease in cell viability by measuring combination index at 600 uM preincubated for 48 hrs followed by cisplatin treatment measured after 72 hrs by MTT assay; format: functional; details: in the assay text read “at 600 nM” for “at 600 uM”
Outline: (§1)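 Cal27 and cisplatin-resistant Cal27CisR cells were preincubated with the HDAC inhibitor for 48 h, then given cisplatin in combination. Viability was read by MTT after 72 h. The combination index was computed by the Chou–Talalay method: CI > 1 is antagonism, CI = 1 is additive, and CI < 0.9 is synergism. Points with fraction affected below 0.20 were flagged.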

[9] = system: CAL-27; experiment: Potentiation of 0.316 uM cisplatin-induced cytotoxicity against human CAL27 cells assessed as decrease in cell viability by measuring combination index at 800 uM preincubated for 48 hrs followed by cisplatin treatment measured after 72 hrs by MTT assay; format: functional; details: in the assay text read “at 800 nM” for “at 800 uM”; outline: as §1
[10] = system: CAL-27; experiment: Potentiation of 0.5 uM cisplatin-induced cytotoxicity against human CAL27 cells assessed as decrease in cell viability measuring combination index at 500 uM preincubated for 48 hrs followed by cisplatin treatment measured after 72 hrs by MTT assay; format: functional; details: in the assay text read “at 500 nM” for “at 500 uM”; outline: as §1
[11] = system: CAL-27; experiment: Potentiation of 0.5 uM cisplatin-induced cytotoxicity against human CAL27 cells assessed as decrease in cell viability measuring combination index at 600 uM preincubated for 48 hrs followed by cisplatin treatment measured after 72 hrs by MTT assay; format: functional; details: in the assay text read “at 600 nM” for “at 600 uM”; outline: as §1
[12] = system: CAL-27; experiment: Potentiation of 1 uM cisplatin-induced cytotoxicity against human CAL27 cells assessed as decrease in cell viability by measuring combination index at 500 uM preincubated for 48 hrs followed by cisplatin treatment measured after 72 hrs by MTT assay; format: functional
Outline: (§2)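 HDAC inhibitor was added 48 h before cisplatin, then cells were exposed to cisplatin for 72 h and viability was read by MTT assay. Combination index was computed by the Chou–Talalay method: CI > 1 is antagonism, CI = 1 additive, CI < 0.9 synergism. Points with fraction affected below 0.20 were flagged.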

[13] = system: CAL-27; experiment: Potentiation of 1 uM cisplatin-induced cytotoxicity against human CAL27 cells assessed as decrease in cell viability by measuring combination index at 600 uM preincubated for 48 hrs followed by cisplatin treatment measured after 72 hrs by MTT assay; format: functional; outline: as §2
[14] = system: CAL-27; experiment: Potentiation of 2 uM cisplatin-induced cytotoxicity against human CAL27 cells assessed as decrease in cell viability by measuring combination index at 700 uM preincubated for 48 hrs followed by cisplatin treatment measured after 72 hrs by MTT assay; format: functional; details: in the assay text read “at 700 nM” for “at 700 uM”; outline: as §2
[15] = system: CAL-27; experiment: Potentiation of 5 uM cisplatin-induced cytotoxicity against human CAL27 cells assessed as decrease in cell viability by measuring combination index at 600 uM preincubated for 48 hrs followed by cisplatin treatment measured after 72 hrs by MTT assay; format: functional; details: in the assay text read “at 600 nM” for “at 600 uM”; outline: as §2
[16] = system: CAL-27; experiment: Potentiation of 5 uM cisplatin-induced cytotoxicity against human CAL27 cells assessed as decrease in cell viability by measuring combination index at 700 uM preincubated for 48 hrs followed by cisplatin treatment measured after 72 hrs by MTT assay; format: functional; details: in the assay text read “at 700 nM” for “at 700 uM”; outline: as §2
[17] = system: CAL-27; experiment: Potentiation of 5 uM cisplatin-induced cytotoxicity against human CAL27 cells assessed as decrease in cell viability by measuring combination index at 800 uM preincubated for 48 hrs followed by cisplatin treatment measured after 72 hrs by MTT assay; format: functional; details: in the assay text read “at 800 nM” for “at 800 uM”; outline: as §2
[18] = target: T1, Histone deacetylase 1/6 (Homo sapiens) (UniProt Q13547+Q9UBN7); experiment: Inhibition of HDAC1/HDAC6 in human Cal27CisR cells assessed as potentiation of 1 uM cisplatin-induced cytotoxicity by measuring combination index at 700 uM preincubated for 48 hrs followed by cisplatin treatment measured after 72 hrs by MTT assay; format: cell-based
T1 sequence (Q13547 whole entry, looked up): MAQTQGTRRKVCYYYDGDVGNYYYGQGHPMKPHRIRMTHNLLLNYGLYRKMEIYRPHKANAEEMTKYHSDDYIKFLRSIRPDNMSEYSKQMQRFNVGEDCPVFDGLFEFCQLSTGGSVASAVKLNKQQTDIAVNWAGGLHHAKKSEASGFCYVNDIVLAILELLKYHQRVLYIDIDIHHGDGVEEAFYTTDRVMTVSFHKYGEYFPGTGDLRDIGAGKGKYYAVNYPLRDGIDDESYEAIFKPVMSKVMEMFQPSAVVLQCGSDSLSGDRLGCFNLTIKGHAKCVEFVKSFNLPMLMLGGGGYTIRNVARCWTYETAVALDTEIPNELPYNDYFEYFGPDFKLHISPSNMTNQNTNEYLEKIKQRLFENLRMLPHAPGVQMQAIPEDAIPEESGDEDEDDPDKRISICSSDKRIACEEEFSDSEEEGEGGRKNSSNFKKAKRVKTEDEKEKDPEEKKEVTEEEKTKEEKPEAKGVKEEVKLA
T1 sequence (Q9UBN7 whole entry, looked up): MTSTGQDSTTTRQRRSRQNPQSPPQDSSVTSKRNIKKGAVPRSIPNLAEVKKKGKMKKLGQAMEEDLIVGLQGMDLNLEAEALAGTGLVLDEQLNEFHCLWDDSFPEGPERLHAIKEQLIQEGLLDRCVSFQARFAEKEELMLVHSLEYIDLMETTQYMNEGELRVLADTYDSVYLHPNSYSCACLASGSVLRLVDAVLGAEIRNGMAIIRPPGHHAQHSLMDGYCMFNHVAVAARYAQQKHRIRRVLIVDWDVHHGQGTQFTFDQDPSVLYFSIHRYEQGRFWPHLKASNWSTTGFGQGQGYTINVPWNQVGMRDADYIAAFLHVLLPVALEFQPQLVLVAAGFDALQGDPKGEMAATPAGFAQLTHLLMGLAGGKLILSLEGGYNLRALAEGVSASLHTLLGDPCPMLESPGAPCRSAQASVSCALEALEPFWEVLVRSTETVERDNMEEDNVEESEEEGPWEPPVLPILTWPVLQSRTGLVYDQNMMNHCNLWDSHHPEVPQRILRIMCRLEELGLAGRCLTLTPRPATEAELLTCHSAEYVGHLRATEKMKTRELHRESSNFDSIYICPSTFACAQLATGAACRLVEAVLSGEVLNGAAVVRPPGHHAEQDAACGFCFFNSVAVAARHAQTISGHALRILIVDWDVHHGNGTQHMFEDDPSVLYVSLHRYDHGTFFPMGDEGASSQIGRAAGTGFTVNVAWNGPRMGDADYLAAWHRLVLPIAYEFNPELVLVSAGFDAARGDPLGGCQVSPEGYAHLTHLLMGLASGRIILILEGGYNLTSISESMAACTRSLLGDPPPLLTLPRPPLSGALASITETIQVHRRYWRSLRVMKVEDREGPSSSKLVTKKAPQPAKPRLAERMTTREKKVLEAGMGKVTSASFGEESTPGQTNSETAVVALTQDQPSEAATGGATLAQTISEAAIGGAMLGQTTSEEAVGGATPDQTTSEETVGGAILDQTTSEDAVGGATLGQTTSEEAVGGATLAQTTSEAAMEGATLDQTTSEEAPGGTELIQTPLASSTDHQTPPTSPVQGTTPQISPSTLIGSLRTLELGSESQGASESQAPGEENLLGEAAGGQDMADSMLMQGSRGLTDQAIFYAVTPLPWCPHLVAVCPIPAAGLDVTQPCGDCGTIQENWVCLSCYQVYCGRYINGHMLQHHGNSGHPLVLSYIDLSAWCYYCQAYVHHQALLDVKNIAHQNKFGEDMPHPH
Outline: (§3)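 Cal27CisR cells preincubated 48 h with the HDAC inhibitor, then exposed to cisplatin for 72 h. Viability read by MTT. Combination index calculated by the Chou–Talalay method: CI > 1 antagonism, CI = 1 additive, CI < 0.9 synergism. Points with fraction affected below 0.20 are flagged. Values are the mean of three experiments.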

[19] = target: T1, Histone deacetylase 1/6 (Homo sapiens); experiment: Inhibition of HDAC1/HDAC6 in human Cal27CisR cells assessed as potentiation of 1 uM cisplatin-induced cytotoxicity by measuring combination index at 800 uM preincubated for 48 hrs followed by cisplatin treatment measured after 72 hrs by MTT assay; format: cell-based; outline: as §3
[20] = target: T1, Histone deacetylase 1/6 (Homo sapiens); experiment: Inhibition of HDAC1/HDAC6 in human Cal27CisR cells assessed as potentiation of 5 uM cisplatin-induced cytotoxicity by measuring combination index at 600 uM preincubated for 48 hrs followed by cisplatin treatment measured after 72 hrs by MTT assay; format: cell-based; outline: as §1
[21] = organism: Homo sapiens; experiment: Selectivity ratio of IC50 for HDAC in human A2780 cells to IC50 for HDAC in human A2780CisR cells; format: cell-based
[22] = target: T1, Histone deacetylase 1/6 (Homo sapiens); experiment: Inhibition of HDAC1/HDAC6 in human Cal27CisR cells assessed as potentiation of 20 uM cisplatin-induced cytotoxicity by measuring combination index at 600 nM preincubated for 48 hrs followed by cisplatin treatment measured after 72 hrs by MTT assay
[23] = target: T1, Histone deacetylase 1/6 (Homo sapiens); experiment: Inhibition of HDAC1/HDAC6 in human Cal27CisR cells assessed as potentiation of 3.16 uM cisplatin-induced cytotoxicity by measuring combination index at 800 nM preincubated for 48 hrs followed by cisplatin treatment measured after 72 hrs by MTT assay

SMILES	IC50 [1]	IC50 [2]	IC50 [3]	IC50 [4]	IC50 [5]	IC50 [6]	IC50 [7]	CI [8]	CI [9]	CI [10]	CI [11]	CI [12]	CI [13]	CI [14]	CI [15]	CI [16]	CI [17]	CI [18]	CI [19]	CI [20]	further results
COc1cc(NC(=O)NOCCCCCC(=O)NO)c2nccc(C)c2c1	600 nM	300 nM	1300 nM	590 nM	600 nM	400 nM	> 10000 nM	0.93	0.56	0.49	0.58	0.37	0.37	0.36	0.33	0.41	0.38	< 0.2	1.09	0.25	Ratio IC50 [21]: 2 to 3.4; CI [22]: 0.21; CI [23]: 0.26
COc1cc(NC(=O)NOCCCCCC(=O)NO)c2ncccc2c1	900 nM	400 nM	1300 nM	2670 nM	900 nM	500 nM	> 10000 nM	0.79	<0.2	0.87	0.77	0.67	0.57	0.43	0.34	0.32	0.36	< 0.2	0.81	0.6	Ratio IC50 [21]: 2 to 3.4; CI [22]: 0.37; CI [23]: 0.51
COc1cc(NC(=O)NOCCCCCC(=O)NO)c2nc(OC)cc(C)c2c1	1000 nM	400 nM	1300 nM	650 nM	500 nM	500 nM	> 10000 nM	0.71	0.84	0.66	0.66	0.5	0.53	0.6	0.49	0.64	0.69	< 0.2	0.65	0.2	Ratio IC50 [21]: 2 to 3.4; CI [22]: 0.19; CI [23]: 0.29
